The target of data set [1] is T1, Cytochrome P450 3A4 (Homo sapiens, UniProt P08684). Nature of the data set: Rate of Oxidation in human liver microsomes is measured as mean (nmol product) formed / min per nmol cytochrome P-450.
A short description of data set [2]: Percent inhibition of human liver microsome cytochrome P-450 mediated phenacetin O-deethylase activity in the presence of NADPH. As to conditions: microsomes. Put shortly:
(§1)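 Human liver microsomes (sample HL 95) preincubated with test compound (50 μM) plus NADPH-generating system for 20 min at 37 °C. […] Activity measured afterwards; values corrected for inhibition by methanol solvent alone.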
On the technique in general: Microsomes from liver hold many membrane-bound enzymes, among them those of drug oxidation.

In data set [3] the target is T1, Cytochrome P450 3A4. Description: Percent inhibition of human liver microsome cytochrome P-450 mediated nifedipine oxidase activity without NADPH. Conditions: microsomes. Put shortly: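 Microsomes (HL 95, 500 pmol P-450 in 0.5 mL 50 mM potassium phosphate, pH 7.85) preincubated 20 min at 37 °C with compound (50 μM) without NADPH-generating system. […] Values corrected for methanol solvent.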

Data set [4] addresses T1, Cytochrome P450 3A4. Nature of the data set: Percent inhibition of human liver microsome cytochrome P-450 mediated nifedipine oxidase activity in the presence of NADPH. As to conditions: microsomes. Put shortly:
as §1

The nature of data set [5]: Percent inhibition of human liver microsome cytochrome P-450 mediated hexobarbital 3'-hydroxylase activity in the presence of NADPH. As to conditions: microsomes. A digest of the protocol: as §1
In data set [6] the target is T1, Cytochrome P450 3A4. Description: Rate of Oxidation in human liver microsomes as mean (nmol product) formed/min/nmol cytochrome P-450; e denotes Product not separated with HPCL system. The format is ADME, Microsome. Put shortly:
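NADPH-fortified human liver microsomes (HL 94, HL 95, HL 96; usually 50 pmol P-450), substrate 0.2 mM, 100 mM potassium phosphate pH 7.85, 37 °C, 10 min, amber vials. Stopped with Na2CO3/NaCl pH 10.5 and extracted into CH2Cl2. Pyridine product quantified by isocratic reversed-phase HPLC (UV 254 and/or 280 nm) against external standards by peak height. Value is the mean with range over the three samples.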

Data set [7] in a line: Percent inhibition of human liver microsome cytochrome P-450 mediated phenacetin O-deethylase activity without NADPH; Phenacetin O-deethylase activity inhibited by 40%. As to conditions: microsomes.

T1 sequence (P08684 whole entry): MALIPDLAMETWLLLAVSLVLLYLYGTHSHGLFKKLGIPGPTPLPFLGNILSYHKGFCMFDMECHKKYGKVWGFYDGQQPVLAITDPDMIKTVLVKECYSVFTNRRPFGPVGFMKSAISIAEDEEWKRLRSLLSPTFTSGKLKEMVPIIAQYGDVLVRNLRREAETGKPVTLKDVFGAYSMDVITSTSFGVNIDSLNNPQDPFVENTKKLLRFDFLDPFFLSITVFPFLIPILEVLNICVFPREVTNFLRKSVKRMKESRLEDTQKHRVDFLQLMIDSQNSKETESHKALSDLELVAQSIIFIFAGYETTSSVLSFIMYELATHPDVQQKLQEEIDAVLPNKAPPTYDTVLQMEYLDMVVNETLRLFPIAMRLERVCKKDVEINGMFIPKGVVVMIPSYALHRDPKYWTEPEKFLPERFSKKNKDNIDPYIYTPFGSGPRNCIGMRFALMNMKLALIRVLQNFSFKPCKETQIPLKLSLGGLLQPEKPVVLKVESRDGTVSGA

Take `COC(=O)C1=C(C)N=C(C)/C(=C(/O)OC)C1c1cccc(Cl)c1` (stereo unspecified): in data set [1], the Rate of oxidation is 0.5.
Still for that read-out and setting: to `CCCCCO/C(O)=C1\C(C)=NC(C)=C(C(=O)OCCOCCC)C1c1cccc([N+](=O)[O-])c1` (stereo unspecified) belongs 0.67; to `CCOC(=O)C1=C(C)NC(C)=C(C(=O)OCC)C1c1ccccc1`, 0.51.
On to `COC(=O)C1=C(C)N=C(C)/C(=C(/O)OC)C1Cc1ccccc1` (stereo unspecified), for which the Inhibition in data set [2] amounted to 50%; in data set [3] it was 25%; in data set [4] it was 86%; in data set [5] it was 80%. Also, the Rate of oxidation in data set [1] was 0.25.
`COC(=O)C1=C(C)N=C(C)/C(=C(/O)OC)C1c1c(F)cccc1Cl` (stereo unspecified): the Rate of oxidation in data set [1] was found to be 0.76.
The same measure, in the same setting: as for `COC(=O)C1=C(C)N=C(C)/C(=C(\O)OC)C1c1ccc(C)cc1` (stereo unspecified), the figure is 0.51; as for `COC(=O)C1=C(C)N=C(C)/C(=C(/O)OC)C1c1ccc(C(F)(F)F)cc1` (stereo unspecified), 0.45.
With `COC(=O)C1=C(C)N=C(C)/C(=C(/O)OC)C1C(C)C` (stereo unspecified), the Inhibition in data set [2] was 55%; in data set [3], 32%; in data set [4] it was 89%; in data set [5], 73%. The Rate of oxidation entry in data set [6] is “Not separated”.
`COC(=O)C1=C(C)NC(C)=C(C(=O)OC)C1c1ccccc1`: in data set [1], the Rate of oxidation came to 0.53.
Same read-out and setting: as for `CCOC(=O)C1=C(C)NC(C)=C(C(=O)OC)C1c1cccc([N+](=O)[O-])c1` (stereo unspecified) [NITRENDIPINE], the figure is 0.52.
Same read-out and setting: as for `COC(=O)C1=C(C)N=C(C)/C(=C(/O)OC)C1c1c(F)c(F)cc(F)c1F` (stereo unspecified), the figure is 0.98.
In the case of `COC(=O)C1=C(C)N=C(C)/C(=C(/O)OC)C1C1CC=CCC1` (stereo unspecified), the Inhibition in data set [2] was found to be 59%; in data set [3], 27%; in data set [4], 86%; in data set [5], 82%. Besides, the Rate of oxidation in data set [1] stood at 0.12.
The compound `COC(=O)C1=C(C)N=C(C)/C(=C(/O)OC)C1c1ccc(Cl)c([N+](=O)[O-])c1` (stereo unspecified) came in with a Rate of oxidation in data set [1] of 0.61.
In turn, `CCOC(=O)C1=C(C)N=C(C)/C(=C(/O)OCC)C1CC` (stereo unspecified) yielded a Rate of oxidation in data set [1] of 0.12. The Inhibition in data set [3] came out at 45%; in data set [7] it was 40%; in data set [4] it was 89%; in data set [5] it was 82%.
On to `COC(=O)C1=C(C)N=C(C)/C(=C(\O)OC)C1c1cccc(C#N)c1` (stereo unspecified), for which, in data set [1], the Rate of oxidation worked out at 0.41.

For orientation: Inhibition means the percentage by which the read-out fell short of the control.

These data come from ChEMBL document CHEMBL1123360, “Oxidation of 4-aryl- and 4-alkyl-substituted 2,6-dimethyl-3,5-bis(alkoxycarbonyl)-1,4-dihydropyridines by human liver microsomes and immunochemical evidence for the involvement of a form of cytochrome P-450” (J Med Chem, 1986).
